Results: publication PMC11485011 (Chemical Science, 2024)
Entries after “also recorded” stand apart in the source; their conditions may differ. Read-outs that look alike come from different tables or passages of the source.

What was measured:
hCB2R [1] = target: T1, hCB2R (Homo sapiens, UniProt P34972); assay: HTRF cAMP assay in CHO cells stably expressing hCB2R; type: cell-based; details: for Function: hCB2R cAMP assay
Procedure, shortened: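 Cells stably expressing hCB2R; inhibition of cAMP accumulation read by HTRF. […] Emax expressed as % of the reference full agonist APD371. Means of four or seven independent experiments run in technical replicates.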

hCB2R-CHO cells [2] = assay: endocytosis blocking study; type: cell-based, human; details: pretreatment 30 min with 0.4 M sucrose and 5 μg mL−1 filipin, probe 10 min
[3] = target: hCB2R overexpressing CHO cells (Homo sapiens, UniProt P34972); assay: super-resolution confocal imaging, mean fluorescence intensity of labeled CB2R; type: cell-based; details: 0.8 μM probe, 15 min
Chain of hCB2R overexpressing CHO cells (P34972 whole entry): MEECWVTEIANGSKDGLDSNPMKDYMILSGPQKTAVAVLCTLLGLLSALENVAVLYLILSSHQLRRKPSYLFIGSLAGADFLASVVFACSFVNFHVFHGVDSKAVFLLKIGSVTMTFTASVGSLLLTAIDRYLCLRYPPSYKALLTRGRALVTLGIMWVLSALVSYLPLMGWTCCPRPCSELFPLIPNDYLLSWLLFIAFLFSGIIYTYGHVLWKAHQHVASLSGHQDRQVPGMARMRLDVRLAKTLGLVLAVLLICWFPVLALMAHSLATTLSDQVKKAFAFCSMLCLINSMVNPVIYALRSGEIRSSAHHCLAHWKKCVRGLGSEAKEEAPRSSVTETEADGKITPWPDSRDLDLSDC
Procedure, shortened: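 Live hCB2R-overexpressing CHO cells stained with fluorescent probe plus Hoechst 33342 nuclear counterstain. Cells optically sectioned by confocal laser-scanning microscopy with an Airyscan detector (super-resolution).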

hCB2R-CHO cells [4] = assay: co-staining with LysoTracker, super-resolution confocal microscopy; type: cell-based, human; details: 15 min
Procedure, shortened: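 Live hCB2R-overexpressing CHO cells exposed for 15 min to the fluorescent probe together with LysoTracker as lysosome marker. Imaged by super-resolution confocal microscopy and channels merged to assess overlap. Three independent experiments, with five fields examined each.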

hCB2R [5] = target: T1, hCB2R; assay: TR-FRET kinetic binding characterization on HEK293-hCB2R cell membranes
[6] = tested on: primary human macrophages; assay: confocal microscopy of primary human macrophages; type: cell-based; details: 0.8 μM, 15 min, endogenous CB2R
hCB2R [7] = target: T1, hCB2R; assay: [3H]CP55940 displacement assay, hCB2R CHO membranes; type: binding; details: for Ki: Ki hCB2R, [3H]CP55940 displacement, CHO membranes stably expressing hCB2R; for Selectivity, ratio of Ki (CB1R)/Ki (CB2R): hCB2R over hCB1R
hCB1R = hCB1R (Homo sapiens, UniProt P21554); assay: [3H]CP55940 displacement assay, hCB1R CHO membranes; type: binding
Chain of hCB1R (P21554 whole entry): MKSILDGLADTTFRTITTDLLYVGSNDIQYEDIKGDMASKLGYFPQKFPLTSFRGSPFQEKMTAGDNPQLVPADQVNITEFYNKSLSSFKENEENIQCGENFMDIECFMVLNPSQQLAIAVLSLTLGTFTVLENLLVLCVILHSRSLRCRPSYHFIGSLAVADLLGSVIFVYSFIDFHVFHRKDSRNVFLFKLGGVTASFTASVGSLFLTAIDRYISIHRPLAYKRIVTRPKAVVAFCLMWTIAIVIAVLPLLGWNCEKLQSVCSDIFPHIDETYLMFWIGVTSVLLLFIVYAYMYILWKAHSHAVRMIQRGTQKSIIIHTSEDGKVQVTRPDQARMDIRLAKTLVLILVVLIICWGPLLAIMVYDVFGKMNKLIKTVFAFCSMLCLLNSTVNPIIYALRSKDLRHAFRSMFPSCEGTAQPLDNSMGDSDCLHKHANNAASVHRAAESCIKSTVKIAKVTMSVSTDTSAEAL
Procedure, shortened: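 Competitive radioligand binding on membranes from CHO cells stably expressing hCB1R. Test compound displaces radioligand, and Ki is derived from that displacement. Selectivity calculated as Ki(CB1R)/Ki(CB2R). Means of at least three independent experiments, each in duplicate.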

hCB2R [8] = target: T1, hCB2R; type: cell-based; details: 0.014 to 10 μM, live CHO cells hCB2R vs hCB1R and wt
hCB2R [9] = target: T1, hCB2R; type: cell-based; details: 5 µM inhibitor, 90 min preincubation; probes 12, 15, 18; hCB2R CHO cells
[10] = normalized to reference full agonist APD371
[11] = read-out: IC50 (column EC50 or IC50), inverse agonists, HTRF cAMP assay, cells stably expressing hCB2R
[12] = EC50 (column EC50 or IC50), agonists, HTRF cAMP assay, cells stably expressing hCB2R

T1 sequence (P34972 whole entry): as the sequence (P34972 whole entry) above

| Compound | Function (hCB2R [1]) | Ki (hCB2R [7]) [nM] | Selectivity, ratio of Ki (CB1R)/Ki (CB2R) (hCB2R [7]) | Ki (hCB1R) [nM] | Emax (hCB2R [1]; CHO) [%] | also measured |
| --- | --- | --- | --- | --- | --- | --- |
| N-(1-(3',6'-BIS(DIMETHYLAMINO)-3-OXO-3H-SPIRO[ISOBENZOFURAN-1,9'-XANTHEN]-5/6-YL)-13-ETHYL-1,12-DIOXO-5,8-DIOXA-2,11-DIAZAPENTADECAN-13-YL)-5-CYCLOPROPYL-6-(4-FLUOROBENZYL)PICOLINAMIDE [Compound 12] | partial agonism; also recorded: Partial agonist |  |  |  |  | Emax (hCB2R [1]; [10]): 80%; EC50 (hCB2R [1]; read-out: EC50 (column EC50 or IC50), agonists, HTRF cAMP assay, cells stably expressing hCB2R): 82 nM; reduction of intracellular staining by endocytosis blockers (hCB2R-CHO cells [2]): 70%; MFI of labeled CB2R in intracellular compartments [3]: 2575 ± 100 MFI; plasma membrane labelling intensity (MFI) of labeled CB2R [3]: 2090 ± 175 MFI; co-localization with LysoTracker (hCB2R-CHO cells [4]): partial overlap but no clear co-localization; kinetic binding characterization (hCB2R [5]): fast association and appropriate residence time; distribution pattern in human macrophages [6]: widely distributed within the cell |
| CCC(CC)(NC(=O)c1ccc(N2CC(OC)C2)c(OC[C@H]2C[C@@H]2CO)n1)C(=O)NCCOCCNC(=O)OC(C)(C)C [Compound 11a, TERT-BUTYL (2-(2-(2-ETHYL-2-(6-(((1S,2S)-2-(HYDROXYMETHYL)CYCLOPROPYL)METHOXY)-5-(3-METHOXYAZETIDIN-1-YL)PICOLINAMIDO)BUTANAMIDO)ETHOXY)ETHYL)CARBAMATE] |  | 2060 | >4 | > 10000 |  |  |
| 3',6'-DIAMINO-5/6-((3,3-DIETHYL-1-(6-(((1S,2S)-2-(HYDROXYMETHYL)CYCLOPROPYL)METHOXY)-5-(3-METHOXYAZETIDIN-1-YL)PYRIDIN-2-YL)-1,4-DIOXO-8,11-DIOXA-2,5-DIAZATRIDECAN-13-YL)CARBAMOYL)-3-OXO-3H-SPIRO[ISOBENZOFURAN-1,9'-XANTHENE]-4',5'-DISULFONIC ACID [Compound 18] | Inverse agonist |  |  |  |  | selectivity and specificity for hCB2R in flow cytometry (hCB2R [8]): high selectivity even at very high concentrations; Emax (hCB2R [1]; [10]): −26%; IC50 (hCB2R [1]; [11]): 262 nM |
| CCC(CC)(NC(=O)c1ccc(C2CC2)c(Cc2ccc(F)cc2)n1)C(=O)NCCOCCOCCOCCNC(=O)OC(C)(C)C [Compound 10c, TERT-BUTYL (1-(5-CYCLOPROPYL-6-(4-FLUOROBENZYL)PYRIDIN-2-YL)-3,3-DIETHYL-1,4-DIOXO-8,11,14-TRIOXA-2,5-DIAZAHEXADECAN-16-YL)CARBAMATE] |  | 63 | 12 | 748 |  |  |
| CCC(CC)(NC(=O)c1ccc(C2CC2)c(Cc2ccc(F)cc2)n1)C(=O)NCCOCCOCCNC(=O)c1ccc2c(c1)C(=O)OC21c2ccc(N)c(S(=O)(=O)O)c2Oc2c1ccc(N)c2S(=O)(=O)O [Compound 14, 3',6'-DIAMINO-5-((1-(5-CYCLOPROPYL-6-(4-FLUOROBENZYL)PYRIDIN-2-YL)-3,3-DIETHYL-1,4-DIOXO-8,11-DIOXA-2,5-DIAZATRIDECAN-13-YL)CARBAMOYL)-3-OXO-3H-SPIRO[ISOBENZOFURAN-1,9'-XANTHENE]-4',5'-DISULFONIC ACID] | partial agonism; also recorded: Partial agonist |  |  |  | 79 | selectivity and specificity for hCB2R in flow cytometry (hCB2R [8]): high selectivity even at very high concentrations; EC50 (hCB2R [1]; [12]): 77 nM |
| CCC(CC)(NC(=O)c1ccc(C2CC2)c(Cc2ccc(F)cc2)n1)C(=O)NCCOCCOCCNC(=O)c1ccc2c(c1)C1(OC2=O)c2ccc(N(C)C)cc2[Si](C)(C)c2cc(N(C)C)ccc21 [Compound 13, N-(1-(3,7-BIS(DIMETHYLAMINO)-5,5-DIMETHYL-3'-OXO-3'H,5H-SPIRO[DIBENZO[B,E]SILINE-10,1'-ISOBENZOFURAN]-6'-YL)-13-ETHYL-1,12-DIOXO-5,8-DIOXA-2,11-DIAZAPENTADECAN-13-YL)-5-CYCLOPROPYL-6-(4-FLUOROBENZYL)PICOLINAMIDE] | full agonism; also recorded: Full agonist |  |  |  | 127 | EC50 (hCB2R [1]; [12]): 528 nM |
| CCC(CC)(NC(=O)c1ccc(N2CC(OC)C2)c(OC[C@H]2C[C@@H]2CO)n1)C(=O)NCCOCCOCCNC(=O)c1ccc2c(c1)C1(OC2=O)c2ccc(N(C)C)cc2[Si](C)(C)c2cc(N(C)C)ccc21 [Compound 17, N-(1-(3,7-BIS(DIMETHYLAMINO)-5,5-DIMETHYL-3'-OXO-3'H,5H-SPIRO[DIBENZO[B,E]SILINE-10,1'-ISOBENZOFURAN]-6'-YL)-13-ETHYL-1,12-DIOXO-5,8-DIOXA-2,11-DIAZAPENTADECAN-13-YL)-6-(((1S,2S)-2-(HYDROXYMETHYL)CYCLOPROPYL)METHOXY)-5-(3-METHOXYAZETIDIN-1-YL)PICOLINAMIDE] | Inverse agonist |  |  |  | -29 | IC50 (hCB2R [1]): 129 nM |
| CCC(CC)(NC(=O)c1ccc(N2CC(OC)C2)c(OC[C@H]2C[C@@H]2CO)n1)C(=O)NCCOCCOCCOCCNC(=O)OC(C)(C)C [Compound 11c, TERT-BUTYL (3,3-DIETHYL-1-(6-(((1S,2S)-2-(HYDROXYMETHYL)CYCLOPROPYL)METHOXY)-5-(3-METHOXYAZETIDIN-1-YL)PYRIDIN-2-YL)-1,4-DIOXO-8,11,14-TRIOXA-2,5-DIAZAHEXADECAN-16-YL)CARBAMATE] |  | > 10000 |  | > 10000 |  |  |
| CCC(CC)(NC(=O)c1ccc(C2CC2)c(Cc2ccc(F)cc2)n1)C(=O)NCCOCCOCCOCCOCCNC(=O)OC(C)(C)C [Compound 10d, TERT-BUTYL (1-(5-CYCLOPROPYL-6-(4-FLUOROBENZYL)PYRIDIN-2-YL)-3,3-DIETHYL-1,4-DIOXO-8,11,14,17-TETRAOXA-2,5-DIAZANONADECAN-19-YL)CARBAMATE] |  | 144 | 10 | 1470 |  |  |
| CCC(CC)(NC(=O)c1ccc(C2CC2)c(Cc2ccc(F)cc2)n1)C(=O)NCCOCCOCCNC(=O)OC(C)(C)C [Compound 10b, TERT-BUTYL (1-(5-CYCLOPROPYL-6-(4-FLUOROBENZYL)PYRIDIN-2-YL)-3,3-DIETHYL-1,4-DIOXO-8,11-DIOXA-2,5-DIAZATRIDECAN-13-YL)CARBAMATE] | partial agonist | 6 | 78 | 466 | 83 | EC50 (hCB2R [1]; [12]): 49 nM |
| CCC(CC)(NC(=O)c1ccc(N2CC(OC)C2)c(OC[C@H]2C[C@@H]2CO)n1)C(=O)NCCOCCOCCNC(=O)OC(C)(C)C [Compound 11b, TERT-BUTYL (3,3-DIETHYL-1-(6-(((1S,2S)-2-(HYDROXYMETHYL)CYCLOPROPYL)METHOXY)-5-(3-METHOXYAZETIDIN-1-YL)PYRIDIN-2-YL)-1,4-DIOXO-8,11-DIOXA-2,5-DIAZATRIDECAN-13-YL)CARBAMATE] | Inverse agonist | 106 | >94 | > 10000 | -63 | IC50 (hCB2R [1]): 88 nM |
| CCC(CC)(NC(=O)c1ccc(C2CC2)c(Cc2ccc(F)cc2)n1)C(=O)NCCOCCNC(=O)OC(C)(C)C [Compound 10a, TERT-BUTYL (2-(2-(2-(5-CYCLOPROPYL-6-(4-FLUOROBENZYL)PICOLINAMIDO)-2-ETHYLBUTANAMIDO)ETHOXY)ETHYL)CARBAMATE] |  | 28 | 30 | 836 |  |  |
| N-(1-(3',6'-BIS(DIMETHYLAMINO)-3-OXO-3H-SPIRO[ISOBENZOFURAN-1,9'-XANTHEN]-5/6-YL)-13-ETHYL-1,12-DIOXO-5,8-DIOXA-2,11-DIAZAPENTADECAN-13-YL)-6-(((1S,2S)-2-(HYDROXYMETHYL)CYCLOPROPYL)METHOXY)-5-(3-METHOXYAZETIDIN-1-YL)PICOLINAMIDE [Compound 16] | Inverse agonist |  |  |  |  | Emax (hCB2R [1]; [10]): −29%; IC50 (hCB2R [1]; [11]): 114 nM; reduction of intracellular staining by endocytosis blockers (hCB2R-CHO cells [2]): without affecting; MFI of labeled CB2R in intracellular compartments [3]: 340 ± 13 MFI; plasma membrane labelling intensity (MFI) of labeled CB2R [3]: 350 ± 4 MFI; co-localization with LysoTracker (hCB2R-CHO cells [4]): clear co-localization pattern; kinetic binding characterization (hCB2R [5]): fast association and appropriate residence time; distribution pattern in human macrophages [6]: mainly localized on cellular membranes and partially in perinuclear dots |
| CC(C)(C)c1nc(N2CC[C@H](O)C2)c2nnn(Cc3nnnn3C3CC3)c2n1 [RO6871304] |  |  |  |  |  | blocking of fluorescent probe staining (hCB2R [9]): completely blocked the staining |
